Tests used:
[1] = test system: KB-V1; test: Induction of apoptosis in human KBV1 cells assessed as early apoptotic cells at 1 uM after 48 hrs by Annexin V-FITC/propidium iodide staining based FACS analysis (reference value: 5.3%); type: functional
[2] = test system: KB 3-1; test: Potentiation of colchicine-induced apoptosis in human KB-3-1 cells assessed as early apoptotic cells at 1 uM after 48 hrs by Annexin V-FITC/propidium iodide staining based FACS analysis (reference value: 30.5%); type: functional
[3] = molecular target: T1, ATP-dependent translocase ABCB1 (Homo sapiens, UniProt P08183); test: Inhibition of ABCB1 in human NCI-ADR-RES cells assessed as potentiation of doxorubicin-induced cytotoxicity by measuring doxorubicin resistance ratio at 500 nM after 72 hrs by MTT assay relative to parental OVCAR8 cells (reference value: 46); type: cell-based; details: ovcar-8, 72 h, 0.5 µM
T1 sequence (P08183 whole entry): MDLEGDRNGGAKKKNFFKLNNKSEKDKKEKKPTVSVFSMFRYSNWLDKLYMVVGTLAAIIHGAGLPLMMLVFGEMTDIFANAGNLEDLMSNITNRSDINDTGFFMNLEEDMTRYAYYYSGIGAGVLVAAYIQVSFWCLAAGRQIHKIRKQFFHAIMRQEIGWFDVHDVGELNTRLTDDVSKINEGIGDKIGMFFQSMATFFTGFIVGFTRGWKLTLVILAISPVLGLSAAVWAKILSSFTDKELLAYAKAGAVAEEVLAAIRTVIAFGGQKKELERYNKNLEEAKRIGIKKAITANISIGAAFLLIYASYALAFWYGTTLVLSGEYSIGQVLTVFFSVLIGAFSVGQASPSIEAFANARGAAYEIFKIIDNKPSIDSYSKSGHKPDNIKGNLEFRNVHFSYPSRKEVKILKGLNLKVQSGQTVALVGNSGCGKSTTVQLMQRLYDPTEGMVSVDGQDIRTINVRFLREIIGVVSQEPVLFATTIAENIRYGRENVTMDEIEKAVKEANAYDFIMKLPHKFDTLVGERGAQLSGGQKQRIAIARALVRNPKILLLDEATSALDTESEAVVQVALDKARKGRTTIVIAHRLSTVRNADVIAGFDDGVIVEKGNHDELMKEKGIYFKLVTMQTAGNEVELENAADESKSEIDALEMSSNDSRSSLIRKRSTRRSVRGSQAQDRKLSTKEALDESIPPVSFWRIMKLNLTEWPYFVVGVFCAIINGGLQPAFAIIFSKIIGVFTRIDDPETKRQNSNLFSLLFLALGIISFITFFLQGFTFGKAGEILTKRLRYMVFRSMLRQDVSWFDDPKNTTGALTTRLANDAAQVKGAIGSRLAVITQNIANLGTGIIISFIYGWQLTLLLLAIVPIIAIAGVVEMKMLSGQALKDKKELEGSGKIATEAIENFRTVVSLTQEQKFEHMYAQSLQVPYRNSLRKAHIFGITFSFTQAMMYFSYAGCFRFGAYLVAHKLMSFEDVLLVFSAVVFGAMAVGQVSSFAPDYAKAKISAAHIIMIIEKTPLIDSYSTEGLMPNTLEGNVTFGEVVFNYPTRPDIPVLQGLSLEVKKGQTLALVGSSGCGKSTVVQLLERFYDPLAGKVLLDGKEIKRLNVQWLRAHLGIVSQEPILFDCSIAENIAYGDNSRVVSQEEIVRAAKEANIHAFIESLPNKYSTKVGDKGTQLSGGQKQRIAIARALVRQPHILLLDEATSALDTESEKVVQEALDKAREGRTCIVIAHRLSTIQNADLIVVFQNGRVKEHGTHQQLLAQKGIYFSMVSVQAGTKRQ
Outline: (§1)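 Cells were kept in drug-free DMEM with 10% FCS for 7 days before assay, then plated at 5000 cells/well for 24 h. Drug at various concentrations was added with a nontoxic fixed level of modulator for 72 h, and the read-out was MTT. IC50 came from fitted curves (≥3 experiments). RR = IC50 of the resistant line / IC50 of the parental line.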

[4] = molecular target: T1, ATP-dependent translocase ABCB1; test: Binding affinity to Vanadate-sensitive ABCB1 (unknown origin)
[5] = molecular target: T1, ATP-dependent translocase ABCB1; test: Inhibition of ABCB1 in human KBV1 cells assessed as potentiation of colchicine-induced cytotoxicity by measuring colchicine resistance ratio at 500 nM after 72 hrs by MTT assay relative to parental KB-3-1 cells (reference value: 55); type: cell-based; details: kbv1, 72 h, 0.5 µM; outline: as §1
[6] = molecular target: T1, ATP-dependent translocase ABCB1; test: Inhibition of ABCB1 in human NCI-ADR-RES cells assessed as potentiation of vincristine-induced cytotoxicity by measuring vincristine resistance ratio at 200 nM after 72 hrs by MTT assay relative to parental OVCAR8 cells (reference value: 435); type: cell-based; details: ovcar-8, 72 h, 0.2 µM; outline: as §1
[7] = molecular target: Multidrug resistance-associated protein 1 (Homo sapiens, UniProt P33527); test: Inhibition of human ABCC1 transfected in HEK293 cells assessed as potentiation of etoposide-induced cytotoxicity by measuring etoposide resistance ratio at 500 nM after 72 hrs by CCK8 assay relative to parental HEK293 cells (reference value: 350); type: cell-based; details: hek293, 72 h, 0.5 µM
Chain of Multidrug resistance-associated protein 1 (P33527 whole entry): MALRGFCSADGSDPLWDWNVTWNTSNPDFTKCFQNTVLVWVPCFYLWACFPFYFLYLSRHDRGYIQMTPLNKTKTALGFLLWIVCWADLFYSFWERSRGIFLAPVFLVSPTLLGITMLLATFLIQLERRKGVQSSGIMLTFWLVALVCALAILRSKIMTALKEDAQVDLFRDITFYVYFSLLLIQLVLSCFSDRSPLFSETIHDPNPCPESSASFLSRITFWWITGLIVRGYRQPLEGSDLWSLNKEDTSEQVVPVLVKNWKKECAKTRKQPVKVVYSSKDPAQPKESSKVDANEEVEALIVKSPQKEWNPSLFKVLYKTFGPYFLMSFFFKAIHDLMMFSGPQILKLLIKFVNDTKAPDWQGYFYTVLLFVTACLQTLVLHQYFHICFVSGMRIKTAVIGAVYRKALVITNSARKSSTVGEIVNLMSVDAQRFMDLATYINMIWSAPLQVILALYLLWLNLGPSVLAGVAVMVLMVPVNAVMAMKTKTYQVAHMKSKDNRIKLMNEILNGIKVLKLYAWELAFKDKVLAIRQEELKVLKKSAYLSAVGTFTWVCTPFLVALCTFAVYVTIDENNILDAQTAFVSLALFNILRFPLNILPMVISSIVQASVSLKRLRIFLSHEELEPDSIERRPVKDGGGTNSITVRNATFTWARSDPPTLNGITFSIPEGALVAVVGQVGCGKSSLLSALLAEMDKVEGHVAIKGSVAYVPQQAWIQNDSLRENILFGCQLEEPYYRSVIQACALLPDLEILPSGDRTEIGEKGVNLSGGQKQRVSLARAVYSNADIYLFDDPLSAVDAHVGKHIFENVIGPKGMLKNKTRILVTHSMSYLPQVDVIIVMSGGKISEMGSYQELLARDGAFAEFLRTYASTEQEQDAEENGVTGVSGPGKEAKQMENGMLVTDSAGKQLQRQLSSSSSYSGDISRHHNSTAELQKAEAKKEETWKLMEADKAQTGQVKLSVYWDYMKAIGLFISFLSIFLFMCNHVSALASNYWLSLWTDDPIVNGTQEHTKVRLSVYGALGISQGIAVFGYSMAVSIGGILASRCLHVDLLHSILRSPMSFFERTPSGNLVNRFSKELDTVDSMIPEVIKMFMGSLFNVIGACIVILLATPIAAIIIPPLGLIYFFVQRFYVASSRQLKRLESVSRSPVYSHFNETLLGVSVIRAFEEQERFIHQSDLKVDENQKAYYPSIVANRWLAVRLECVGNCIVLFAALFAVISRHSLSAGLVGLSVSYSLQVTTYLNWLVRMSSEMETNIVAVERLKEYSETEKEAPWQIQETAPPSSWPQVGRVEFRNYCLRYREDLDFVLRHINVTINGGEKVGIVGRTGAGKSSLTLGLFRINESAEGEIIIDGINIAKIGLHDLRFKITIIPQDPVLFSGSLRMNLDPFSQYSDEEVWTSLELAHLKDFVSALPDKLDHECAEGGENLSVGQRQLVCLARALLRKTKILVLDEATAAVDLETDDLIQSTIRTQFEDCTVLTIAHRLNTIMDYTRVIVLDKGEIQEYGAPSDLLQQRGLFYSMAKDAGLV

[8] = molecular target: T1, ATP-dependent translocase ABCB1; test: Inhibition of ABCB1 in human NCI-ADR-RES cells assessed as potentiation of colchicine-induced cytotoxicity by measuring colchicine resistance ratio at 200 nM after 72 hrs by MTT assay relative to parental OVCAR8 cells (reference value: 59); type: cell-based; details: ovcar-8, 72 h, 0.2 µM; outline: as §1
[9] = molecular target: T1, ATP-dependent translocase ABCB1; test: Inhibition of ABCB1 in human NCI-ADR-RES cells assessed as potentiation of doxorubicin-induced cytotoxicity by measuring doxorubicin resistance ratio at 100 nM after 72 hrs by MTT assay relative to parental OVCAR8 cells (reference value: 46); type: cell-based; details: ovcar-8, 72 h, 0.1 µM; outline: as §1
[10] = molecular target: T1, ATP-dependent translocase ABCB1; test: Inhibition of ABCB1 in human NCI-ADR-RES cells assessed as potentiation of vincristine-induced cytotoxicity by measuring vincristine resistance ratio at 100 nM after 72 hrs by MTT assay relative to parental OVCAR8 cells (reference value: 435); type: cell-based; details: ovcar-8, 72 h, 0.1 µM; outline: as §1
[11] = molecular target: T1, ATP-dependent translocase ABCB1; test: Inhibition of human ABCB1-mediated efflux transfected in HEK293 cells assessed as accumulation of fluorescent dye at 1 uM by calcein-AM dye based FACS analysis; type: cell-based; details: hek293, 1 µM
Outline: (§2)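 The HEK293 cells, transfected with human ABCB1 (parental HEK293 as control), were trypsinized and resuspended in IMDM with 5% FCS. Calcein-AM was added to 3 × 10^5 cells in 4 mL, with or without test compound (single 1 μM or a concentration series) or 3 μM tariquidar. Fluorescence was read immediately by flow cytometry. Results are the mean ± SEM of at least three experiments.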

[12] = molecular target: T1, ATP-dependent translocase ABCB1; test: Inhibition of human ABCB1-mediated efflux transfected in HEK293 cells assessed as accumulation of fluorescent dye by calcein-AM dye based FACS analysis; type: cell-based; outline: as §2
[13] = molecular target: T1, ATP-dependent translocase ABCB1; test: Inhibition of ABCB1 in human NCI-ADR-RES cells assessed as potentiation of vincristine-induced cytotoxicity by measuring vincristine resistance ratio at 500 nM after 72 hrs by MTT assay relative to parental OVCAR8 cells (reference value: 435); type: cell-based; details: ovcar-8, 72 h, 0.5 µM; outline: as §1
[14] = molecular target: T1, ATP-dependent translocase ABCB1; test: Inhibition of human ABCB1 transfected in HEK293 cells assessed as potentiation of doxorubicin-induced cytotoxicity by measuring doxorubicin resistance ratio at 50 nM after 72 hrs by CCK8 assay relative to parental HEK293 cells (reference value: 96); type: cell-based; details: hek293, 72 h, 0.05 µM
[15] = molecular target: ABCB1 (P-glycoprotein) (Homo sapiens, UniProt P08183); test: Induction of Vanadate-sensitive ABCB1 (unknown origin) assessed as increase in ATPase activity up to 1 uM by Pgp-glo assay relative to control; details: read-out: FC
Chain of ABCB1 (P-glycoprotein) (P08183 whole entry): as the sequence (P08183 whole entry) above
Outline: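 Vanadate-sensitive ABCB1 ATPase activity measured with the Pgp-Glo system as […], across 0–1 μM test compound. Points are means of at least three independent experiments.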

[16] = test system: KB 3-1; test: Potentiation of colchicine-induced apoptosis in human KB-3-1 cells assessed as necrotic cells at 1 uM after 48 hrs by Annexin V-FITC/propidium iodide staining based FACS analysis (reference value: 4.9%); type: functional
[17] = test system: KB 3-1; test: Induction of apoptosis in human KB-3-1 cells assessed as viable cells at 1 uM after 48 hrs by Annexin V-FITC/propidium iodide staining based FACS analysis (reference value: 88.4%); type: functional; details: KB 3-1, 48 h, read-out: Activity
[18] = molecular target: T1, ATP-dependent translocase ABCB1; test: Inhibition of ABCB1 in human NCI-ADR-RES cells assessed as potentiation of doxorubicin-induced cytotoxicity by measuring doxorubicin resistance ratio at 200 nM after 72 hrs by MTT assay relative to parental OVCAR8 cells (reference value: 46); type: cell-based; details: ovcar-8, 72 h, 0.2 µM; outline: as §1
[19] = test system: KB 3-1; test: Induction of apoptosis in human KB-3-1 cells assessed as late apoptotic cells at 1 uM after 48 hrs by Annexin V-FITC/propidium iodide staining based FACS analysis (reference value: 5.8%); type: functional
[20] = test system: KB 3-1; test: Potentiation of colchicine-induced apoptosis in human KB-3-1 cells assessed as late apoptotic cells at 1 uM after 48 hrs by Annexin V-FITC/propidium iodide staining based FACS analysis (reference value: 25.7%); type: functional
[21] = molecular target: T1, ATP-dependent translocase ABCB1; test: Inhibition of ABCB1 in human KBV1 cells assessed as potentiation of colchicine-induced cytotoxicity by measuring colchicine resistance ratio at 200 nM after 72 hrs by MTT assay relative to parental KB-3-1 cells (reference value: 55); type: cell-based; details: kbv1, 72 h, 0.2 µM; outline: as §1
[22] = molecular target: T1, ATP-dependent translocase ABCB1; test: Inhibition of ABCB1 in human NCI-ADR-RES cells assessed as potentiation of vincristine-induced cytotoxicity by measuring vincristine resistance ratio at 50 nM after 72 hrs by MTT assay relative to parental OVCAR8 cells (reference value: 435); type: cell-based; details: ovcar-8, 72 h, 0.05 µM; outline: as §1
[23] = molecular target: T1, ATP-dependent translocase ABCB1; test: Inhibition of ABCB1 in human KBV1 cells assessed as potentiation of colchicine-induced cytotoxicity by measuring colchicine resistance ratio at 50 nM after 72 hrs by MTT assay relative to parental KB-3-1 cells (reference value: 55); type: cell-based; details: kbv1, 72 h, 0.05 µM; outline: as §1

Ki [4]: 0.02 µM
inhibition (INH) [11]: Active
IC50 [12]: 0.3 µM
inhibition (INH) ([12]; human, hek293): Dose-dependent effect
fold induction [15]: 7
Structure (SMILES): COc1ccc2cc1Oc1ccc(cc1)C[C@H]1c3cc(c(OC)cc3CCN1C)Oc1c(OC)c(OC)c(OC)c3c1[C@H](C2)N(C)CC3 [HERNANDEZINE]
Activity [1]: 4.7%
Activity [2]: 31.1%
Ratio [3]: 2
Ratio [5]: 3
Ratio [6]: 196
Ratio [7]: 547
Ratio [8]: 10
Ratio [9]: 11
Ratio [10]: 433
Ratio [13]: 19
Ratio [14]: 16
Activity [16]: 5.1%
viability at 1 µM [17]: 88.8%
Ratio [18]: 5
Activity [19]: 4.4%
Activity [20]: 26.4%
Ratio [21]: 13
Ratio [22]: 505
Ratio [23]: 31
